Test results: article PMC4127500 (Scientific Reports, 2014)
Converted amounts (≈) assume the structure as drawn.

Columns and labels:
[1] = system: B. cereus 6591; assay: Minimum inhibitory concentration; type: cell-based
Summary of the method: (§1)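 Broth microdilution in Mueller Hinton Broth per CLSI. Inoculum was pre-incubated in TSB at 30°C to 0.5 McFarland. Amoxicillin, ampicillin, cefotaxime and gentamicin were tested over 0.5–1024 µg.mL−1, alone or with test compound at 128 µg.mL−1. Each set was repeated three times.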

[2] = system: S. aureus ATCC33591; assay: Minimum inhibitory concentration; type: cell-based
Summary of the method: as §1

[3] = system: S. aureus (ATCC33591); assay: Murine non-lethal Staphylococcus aureus infection model; type: in vivo, C57BL/6 mice; conditions: S. aureus infected mice
Summary of the method: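 C57BL/6 mice (18–22 g, n = 6/group) got i.p. 100 µL of S. aureus ATCC33591 at 2 × 10^5 CFU.mL−1. After 1 h, penicillin or ampicillin (100 or 200 mg.kg−1) or cefotaxime (35 mg.kg−1) was given i.p. at 12, 24, 48 and 72 h over 7 days. Day-7 blood and peritoneal fluid were serially diluted, plated in triplicate on mannitol salt agar, and counted as CFU.mL−1.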

[4] = system: S. aureus 7314; assay: Minimum inhibitory concentration; type: cell-based
Summary of the method: as §1

[5] = system: E. coli 1812446 clinical strain; assay: Murine non-lethal Escherichia coli infection model; type: in vivo, C57BL/6 mice; conditions: E. coli infected mice
Summary of the method: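 C57BL/6 mice (18–22 g, n = 6/group) got i.p. 200 μl holding 2.5 × 10^8 CFU of E. coli 1812446. One hour later they were treated i.p. with penicillin or ampicillin (100 or 200 mg.kg−1) or gentamicin (10 mg.kg−1), at 12, 24, 48 and 72 h over 7 days. On day 7, blood and peritoneal fluid were serially diluted and plated in triplicate on Mueller Hinton agar at 37°C overnight. Detection limit was 100 CFU.ml−1.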

[6] = system: E. coli 6881; assay: Minimum inhibitory concentration; type: cell-based
Summary of the method: as §1

[7] = system: P. aeruginosa 6817; assay: Minimum inhibitory concentration; type: cell-based
Summary of the method: as §1

[8] = system: E. coli (TEM-1); assay: Minimum inhibitory concentration; type: cell-based
Summary of the method: as §1

[9] = system: E. coli 1812446; assay: Minimum inhibitory concentration; type: cell-based
Summary of the method: as §1

[10] = system: E. coli 2101123; assay: Minimum inhibitory concentration; type: cell-based
Summary of the method: as §1

[11] = system: RAW 264.7 cells; assay: MTT cell viability assay; type: cell-based, murine; conditions: RAW 264.7 monocytes; 24 h
Summary of the method: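 RAW 264.7 cells kept in DMEM with 4 mM L-glutamine, 10% FCS, 2 mM nonessential amino acids and penicillin/streptomycin at 37°C, 5% CO2. Cells were exposed 24 h to test compound or antibiotics, free or combined. Viability was read by MTT (reagent 5 mg.mL−1 in PBS) in three replicates, as % of PBS (pH 7.4) control; mastoparan-L (1–100 μg.mL−1) was the positive control.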

[12] = B. cereus 6591, in the presence of dBLIP1 (128 µg.mL^−1)
[13] = B. cereus 6591, in the presence of dBLIP2 (128 µg.mL^−1)
[14] = S. aureus ATCC33591, in the presence of dBLIP1 (128 µg.mL^−1)
[15] = S. aureus ATCC33591, in the presence of dBLIP2 (128 µg.mL^−1)
[16] = Staphylococcus aureus, ATCC33591
[17] = S. aureus 7314, in the presence of dBLIP1 (128 µg.mL^−1)
[18] = S. aureus 7314, in the presence of dBLIP2 (128 µg.mL^−1)
[19] = E. coli 6881, in the presence of dBLIP1 (128 µg.mL^−1)
[20] = E. coli 6881, in the presence of dBLIP2 (128 µg.mL^−1)
[21] = P. aeruginosa 6817, in the presence of dBLIP1 (128 µg.mL^−1)
[22] = P. aeruginosa 6817, in the presence of dBLIP2 (128 µg.mL^−1)
[23] = E. coli 1812446, in the presence of dBLIP1 (128 µg.mL^−1)
[24] = E. coli 1812446, in the presence of dBLIP2 (128 µg.mL^−1)
[25] = E. coli 2101123, in the presence of dBLIP1 (128 µg.mL^−1)
[26] = E. coli 2101123, in the presence of dBLIP2 (128 µg.mL^−1)
[27] = E. coli (TEM-1), in the presence of dBLIP1 (128 µg.mL^−1)
[28] = E. coli (TEM-1), in the presence of dBLIP2 (128 µg.mL^−1)

Molecule | MIC [1, 12] | MIC [1, 13] | MIC ([1]; Bacillus cereus, 6591) | MIC [2, 14] | MIC [2, 15] | MIC [2, 16] | MIC [4, 17] | MIC [4, 18] | MIC ([4]; Staphylococcus aureus, 7314) | MIC [6, 19] | MIC [6, 20] | MIC ([6]; Escherichia coli, 6881) | MIC [7, 21] | MIC [7, 22] | MIC ([7]; Pseudomonas aeruginosa, 6817) | MIC ([8]; Escherichia coli) | MIC [9, 23] | MIC [9, 24] | MIC ([9]; Escherichia coli, 1812446) | MIC [10, 25] | also measured
CC1(C)S[C@@H]2[C@H](NC(=O)[C@H](N)c3ccccc3)C(=O)N2[C@H]1C(=O)O [AMP, Ampicillin] | 16 mg/L | 8 mg/L | 256 mg/L (≈ 733 µM) | 128 mg/L | 128 mg/L | 512 mg/L (≈ 1470 µM) | 32 mg/L | 32 mg/L | 512 mg/L (≈ 1470 µM) | 32 mg/L | 32 mg/L | 128 mg/L (≈ 366 µM) | 32 mg/L | 32 mg/L | 512 mg/L (≈ 1470 µM) | 1020 mg/L (≈ 2930 µM) | 512 mg/L | 512 mg/L | > 512 mg/L | 256 mg/L | CFU, antibiotic alone ([3]; 200 mg.kg^−1 i.p.): CFUs were slightly reduced; CFU, antibiotic alone ([5]; 100 mg.kg^−1 i.p.): did not cause any bactericidal effect; CFU, antibiotic alone ([5]; 200 mg.kg^−1 i.p.): a lower reduction in CFU; MIC [10, 26]: 256 mg/L; MIC ([10]; Escherichia coli, 2101123): > 512 mg/L; cytotoxic activity against RAW 264.7 (MTT cell viability) [11]: 200 µg/mL
CC1(C)S[C@@H]2[C@H](NC(=O)[C@H](N)c3ccc(O)cc3)C(=O)N2[C@H]1C(=O)O [AMX, Amoxicillin] | 8 mg/L | 8 mg/L | 256 mg/L (≈ 701 µM) | 32 mg/L | 32 mg/L | 512 mg/L (≈ 1400 µM) | 32 mg/L | 16 mg/L | 512 mg/L (≈ 1400 µM) | 32 mg/L | 16 mg/L | 128 mg/L (≈ 350 µM) | 32 mg/L | 16 mg/L | 512 mg/L (≈ 1400 µM) | 128 mg/L (≈ 350 µM) | 16 mg/L | 16 mg/L | 256 mg/L (≈ 701 µM) | 8 mg/L | MIC [10, 26]: 8 mg/L; MIC ([10]; Escherichia coli, 2101123): 256 mg/L (≈ 701 µM)
CO/N=C(\C(=O)N[C@@H]1C(=O)N2C(C(=O)O)=C(COC(C)=O)CS[C@H]12)c1csc(N)n1 [CTX, Cefotaxime] | 8 mg/L | 8 mg/L | 64 mg/L (≈ 141 µM) | 8 mg/L | 8 mg/L | 128 mg/L (≈ 281 µM) | 8 mg/L | 8 mg/L | 128 mg/L (≈ 281 µM) | 8 mg/L | 8 mg/L | 64 mg/L (≈ 141 µM) | 8 mg/L | 8 mg/L | 64 mg/L (≈ 141 µM) | 32 mg/L (≈ 70.3 µM) | 16 mg/L | 16 mg/L | 256 mg/L (≈ 562 µM) | 8 mg/L | CFU, antibiotic alone ([3]; cefotaxime 35 mg.kg^−1 i.p.): efficient reduction in CFU; MIC [8, 27]: 4 mg/L; MIC [8, 28]: 4 mg/L; MIC [10, 26]: 8 mg/L; MIC ([10]; Escherichia coli, 2101123): 128 mg/L (≈ 281 µM)
CNC(C)C1CCC(N)C(OC2C(N)CC(N)C(OC3OCC(C)(O)C(NC)C3O)C2O)O1 (centres unmarked) [GEN, Gentamicin] | 4 mg/L | 4 mg/L | 32 mg/L (≈ 67 µM) | 8 mg/L | 8 mg/L | 64 mg/L (≈ 134 µM) | 8 mg/L | 8 mg/L | 64 mg/L (≈ 134 µM) | 4 mg/L | 4 mg/L | 32 mg/L (≈ 67 µM) | 8 mg/L | 8 mg/L | 32 mg/L (≈ 67 µM) | 32 mg/L (≈ 67 µM) | 128 mg/L | 128 mg/L | 512 mg/L (≈ 1070 µM) | 128 mg/L | CFU, antibiotic alone ([5]; gentamicin 10 mg.kg^−1 i.p.): efficient CFU decline; MIC [8, 27]: 4 mg/L; MIC [8, 28]: 4 mg/L; MIC [10, 26]: 128 mg/L; MIC ([10]; Escherichia coli, 2101123): 256 mg/L (≈ 536 µM); cytotoxic activity against RAW 264.7 (MTT cell viability) [11]: 150 µg/mL
CC1(C)S[C@@H]2[C@H](NC(=O)Cc3ccccc3)C(=O)N2[C@H]1C(=O)O [Penicillin G] |  |  |  |  |  |  |  |  |  |  |  |  |  |  |  |  |  |  |  |  | cytotoxic activity against RAW 264.7 (MTT cell viability) [11]: 150 µg/mL
Mastoparan-L |  |  |  |  |  |  |  |  |  |  |  |  |  |  |  |  |  |  |  |  | cytotoxic activity against RAW 264.7 (MTT cell viability) [11]: 10 µg/mL
